# Activity calls are given as the source filed them. No cut-off for these calls is given here. *1 amine or outer side, *2 acyl side, *3 side chain or, on linkers, in order; H or OH if unused. Where a SMILES comes first, the peptide text is derived from it. [ ]: non-standard residue; d: D form. The star is where a group is joined. Pentenoic(2E,4S-NH2) = C[C@@H](/C=C/C(=O)[*:2])N[*:1]; X1 = CC[C@H](C)[C@@H](C(=O)*)N(C)C; NHBn = c1ccc(CN*)cc1
# What was measured:
# Plasmodium falciparum [1] = assay: Antiplasmodial activity against chloroquine-sensitive Plasmodium falciparum 3D7 infected in human erythrocytes by [3H]-hypoxanthine incorporation assay; format: functional, organism-based
# Method in brief: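 IC50 against the chloroquine-sensitive 3D7 strain was measured by [3H]-hypoxanthine incorporation in cultured parasites. Values are means with standard error of the mean from three experiments.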
# Falcipain 2 [2] = molecular target: T1, Falcipain 2 (Plasmodium falciparum, UniProt Q9N6S8); assay: Inhibition of Plasmodium falciparum FP2 using Z-Phe-Arg-AMC as substrate incubated for 30 mins prior to substrate addition measured after 30 mins by fluorescence assay
# T1 sequence (Q9N6S8 whole entry): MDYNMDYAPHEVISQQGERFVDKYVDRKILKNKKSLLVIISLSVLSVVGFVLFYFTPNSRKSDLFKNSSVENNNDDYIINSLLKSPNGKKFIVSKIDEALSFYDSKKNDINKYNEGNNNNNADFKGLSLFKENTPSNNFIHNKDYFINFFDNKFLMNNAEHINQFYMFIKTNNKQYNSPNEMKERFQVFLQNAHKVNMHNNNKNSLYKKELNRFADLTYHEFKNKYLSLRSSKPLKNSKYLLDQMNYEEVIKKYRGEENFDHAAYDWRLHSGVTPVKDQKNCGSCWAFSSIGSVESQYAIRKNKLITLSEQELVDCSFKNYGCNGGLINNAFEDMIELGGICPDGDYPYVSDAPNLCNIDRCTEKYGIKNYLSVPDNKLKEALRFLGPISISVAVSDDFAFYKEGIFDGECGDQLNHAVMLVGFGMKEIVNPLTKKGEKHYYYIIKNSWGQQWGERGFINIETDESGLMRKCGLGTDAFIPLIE
# Method in brief: (§1)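 The assay read enzyme activity with a fluorescence-based kinetic method and reported IC50 in nM. Values are means with standard error of the mean from three experiments.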
# Plasmodium falciparum [3] = assay: Antiplasmodial activity against Plasmodium falciparum 3D7 trophozoite stage assessed as swollen food vacuole after 3 days by Giemsa staining-based assay; format: functional, organism-based
# [4] = Inhibition of Plasmodium falciparum FP3 using Z-Phe-Arg-AMC as substrate incubated for 30 mins prior to substrate addition measured after 30 mins by fluorescence assay; method in brief: as §1
# [5] = Inhibition of FP3 in Plasmodium falciparum trophozoite stage after 1 hr by SDS-PAGE analysis
# Falcipain 2 [6] = molecular target: T1, Falcipain 2; assay: Inhibition of FP2 in Plasmodium falciparum trophozoite stage after 1 hr by SDS-PAGE analysis
# Falcipain 2 [7] = molecular target: T1, Falcipain 2; assay: Inhibition of FP2' in Plasmodium falciparum trophozoite stage after 1 hr by SDS-PAGE analysis
# [8] = Inhibition of FP1 in Plasmodium falciparum trophozoite stage after 1 hr by SDS-PAGE analysis
# Plasmodium falciparum [9] = assay: Antiplasmodial activity against Plasmodium falciparum 3D7; format: functional, organism-based
# Method in brief: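 Chloroquine-sensitive P. falciparum 3D7 cultures; growth inhibition read out as [3H]-hypoxanthine incorporation; IC50 reported with standard error of the mean from three experiments.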
# Plasmodium falciparum [10] = assay: Inhibition of Plasmodium falciparum AP-M1
# [11] = molecular target: Procathepsin L (Homo sapiens) (UniProt P07711); assay: Inhibition of human cathepsin L expressed in Pichia pastoris using N-Cbz-Phe-Arg-7-amino-4-methylcoumarin as substrate incubated for 90 mins prior to substrate addition measured after 30 mins by fluorescence assay
# Plasmodium falciparum [12] = assay: Antiplasmodial activity against multidrug-resistant Plasmodium falciparum Dd2 infected in human erythrocytes by [3H]-hypoxanthine incorporation assay; format: functional, organism-based
# Method in brief: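 Chloroquine-resistant P. falciparum Dd2 strain; IC50 reported with standard error of the mean from three experiments.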
# [13] = Cytotoxicity against […] cells assessed as cell viability by AlamarBlue assay; format: cell-based; settings: Homo sapiens
# Plasmodium falciparum [14] = assay: Inhibition of Plasmodium falciparum AP-M17
# Plasmodium falciparum [15] = assay: Inhibition of Plasmodium falciparum AP-M18
# Plasmodium falciparum [16] = assay: Antiplasmodial activity against Plasmodium falciparum 3D7 trophozoite stage assessed as swollen food vacuole at <5 nM after 3 days by Giemsa staining-based assay; format: functional, organism-based
# Sequence of Procathepsin L (Homo sapiens) (P07711 114-333 limits assumed): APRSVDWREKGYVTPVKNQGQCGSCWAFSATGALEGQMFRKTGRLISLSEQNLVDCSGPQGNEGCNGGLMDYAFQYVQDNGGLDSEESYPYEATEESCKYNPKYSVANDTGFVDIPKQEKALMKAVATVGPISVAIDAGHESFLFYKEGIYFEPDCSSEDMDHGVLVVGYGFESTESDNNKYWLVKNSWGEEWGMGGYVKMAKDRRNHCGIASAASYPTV
SMILES,IC50 (Plasmodium falciparum [1]),IC50 (Falcipain 2 [2]),Activity (Plasmodium falciparum [3]),IC50 [4],IC50 [5],IC50 (Falcipain 2 [6]),IC50 (Falcipain 2 [7]),IC50 [8],IC50 (Plasmodium falciparum [9]),INH (Plasmodium falciparum [10]),inhibition [11],IC50 (Plasmodium falciparum [12]),IC50 [13],INH (Plasmodium falciparum [14]),INH (Plasmodium falciparum [15]),Activity (Plasmodium falciparum [16])
CC[C@H](C)[C@@H](C(=O)N[C@@H](CC(C)C)C(=O)N[C@@H](CC(C)C)C(=O)N[C@H](C(=O)N[C@@H](C)/C=C/C(=O)N[C@@H](C)C(=O)N1C[C@@H](O)C[C@H]1C(=O)OC)C(C)C)N(C)C,> 50000 nM,> 50000 nM,Active,> 50000 nM,–,–,–,–,–,–,–,–,–,–,–,–
CC[C@H](C)[C@@H](C(=O)N[C@@H](CC(C)C)C(=O)N[C@@H](CC(C)C)C(=O)N[C@@H](C)/C=C/C(=O)N[C@@H](C)C(=O)N1C[C@@H](O)C[C@H]1C(=O)OC)N(C)C,1900 nM,7700 nM,Active,> 50000 nM,–,–,–,–,–,–,–,–,–,–,–,–
CC[C@H](C)[C@@H](C(=O)O[C@@H](CC(C)C)C(=O)N[C@@H](CC(C)C)C(=O)N[C@@H](C)/C=C/C(=O)N1C(=O)C=C(OC)[C@@H]1C)N(C)C [GALLINAMIDE A],–,–,–,–,22 nM,8.5 nM,8.5 nM,140 nM,50 nM,–,–,–,–,–,–,–
"CC[C@H](C)[C@@H](C(=O)N[C@@H](CC(C)C)C(=O)N[C@@H](CC(C)C)C(=O)N[C@H](C(=O)N[C@@H](C)/C=C/C(=O)N[C@@H](C)C(=O)NCc1ccccc1)C(C)C)N(C)C (X1-LLV[Pentenoic(2E,4S-NH2)]A-NHBn)",> 50000 nM,> 50000 nM,Active,> 50000 nM,–,–,–,–,–,–,–,–,–,–,–,–
COC1=CC(=O)N(C(=O)CC[C@H](C)NC(=O)[C@H](CC(C)C)NC(=O)[C@H](CC(C)C)NC(=O)[C@H](C(C)C)N(C)C)[C@H]1C,4380 nM,3710 nM,inactive,> 50000 nM,–,–,–,–,–,–,–,–,–,–,–,–
CC(C)C[C@H](NC(=O)[C@H](CC(C)C)NC(=O)[C@H](C(C)C)N(C)C)C(=O)N[C@@H](C)/C=C/C(=O)N[C@@H](C)C(=O)NCc1ccccc1,320 nM,11500 nM,Active,> 25000 nM,–,–,–,–,–,> 10 µM,Active,378 nM,> 50000 nM,> 10 µM,> 10 µM,–
COC1=CC(=O)N(C(=O)/C=C/[C@H](C)NC(=O)[C@H](CC(C)C)NC(=O)[C@H](CC(C)C)NC(=O)[C@H](C(C)C)N(C)C)[C@H]1Cc1c[nH]c2ccccc12,9.7 nM,12 nM,–,66.7 nM,–,–,–,–,–,> 10 µM,Active,29 nM,8500 nM,> 10 µM,> 10 µM,Active
COC1=CC(=O)N(C(=O)/C=C/[C@H](C)NC(=O)[C@H](CC(C)C)NC(=O)[C@H](CC(C)C)NC(=O)[C@H](C(C)C)N(C)C)[C@H]1Cc1ccc(O)cc1,20 nM,5.25 nM,–,81.4 nM,–,–,–,–,–,> 10 µM,Active,67 nM,18900 nM,> 10 µM,> 10 µM,Active
CC(C)C[C@H](NC(=O)[C@H](CC(C)C)NC(=O)[C@H](C(C)C)N(C)C)C(=O)N[C@@H](C)/C=C/C(=O)N1CC(OCc2ccccc2)=CC1=O,96 nM,9.59 nM,–,196 nM,–,–,–,–,–,–,–,–,–,–,–,Active
COC1=CC(=O)N(C(=O)/C=C/[C@H](C)NC(=O)[C@H](CC(C)C)NC(=O)[C@H](CC(C)C)NC(=O)[C@H](C(C)C)N(C)C)C1,57.3 nM,24.8 nM,–,225 nM,–,–,–,–,–,> 10 µM,Active,419 nM,16300 nM,> 10 µM,> 10 µM,Active
CO[C@H]1CC(=O)N(C(=O)CC[C@H](C)NC(=O)[C@H](CC(C)C)NC(=O)[C@H](CC(C)C)NC(=O)[C@H](C(C)C)N(C)C)[C@H]1C,> 50000 nM,> 50000 nM,inactive,> 50000 nM,–,–,–,–,–,–,–,–,–,–,–,–
CC[C@H](C)[C@@H](C(=O)N[C@@H](CC(C)C)C(=O)N[C@@H](CC(C)C)C(=O)N[C@@H](C)/C=C/C(=O)N[C@@H](C)C(=O)NCc1ccccc1)N(C)C,540 nM,10500 nM,Active,> 25000 nM,–,–,–,–,–,> 10 µM,Active,421 nM,> 50000 nM,> 10 µM,> 10 µM,–
CC(C)C[C@H](NC(=O)[C@H](CC(C)C)NC(=O)[C@H](C(C)C)N(C)C)C(=O)N[C@@H](C)/C=C/C(=O)N[C@@H](C)C(=O)Nc1nccs1,1100 nM,2500 nM,Active,34000 nM,–,–,–,–,–,–,–,–,–,–,–,–
CC(C)C[C@H](NC(=O)[C@H](CC(C)C)NC(=O)[C@@H](C(C)C)N(C)C)C(=O)N[C@@H](C)/C=C/C(=O)N[C@@H](C)C(=O)NCc1ccccc1,5400 nM,3400 nM,Active,> 25000 nM,–,–,–,–,–,> 10 µM,Active,170 nM,> 50000 nM,> 10 µM,> 10 µM,–
CO[C@H]1CC(=O)N(C(=O)/C=C/[C@H](C)NC(=O)[C@H](CC(C)C)NC(=O)[C@H](CC(C)C)NC(=O)[C@H](C(C)C)N(C)C)[C@H]1C,210 nM,2.81 nM,Active,163 nM,–,–,–,–,–,–,–,–,–,–,–,–
CC(C)C[C@H](NC(=O)[C@H](CC(C)C)NC(=O)[C@H](C(C)C)N(C)C)C(=O)N[C@@H](C)/C=C/C(=O)N1C(=O)C=C(OCc2ccccc2)[C@@H]1C(C)C,62 nM,6.86 nM,–,182 nM,–,–,–,–,–,–,–,–,–,–,–,Active
CC(C)C[C@H](NC(=O)[C@H](CC(C)C)NC(=O)[C@@H]1CCCN1C)C(=O)N[C@@H](C)/C=C/C(=O)N[C@@H](C)C(=O)NCc1ccccc1,6600 nM,6000 nM,Active,46000 nM,–,–,–,–,–,–,–,–,–,–,–,–
COC1=CC(=O)N(C(=O)/C=C/[C@H](C)NC(=O)[C@H](CC(C)C)NC(=O)[C@H](CC(C)C)NC(=O)[C@H](C(C)C)N(C)C)[C@H]1C(C)C,16.6 nM,9.52 nM,–,131 nM,–,–,–,–,–,> 10 µM,Active,165 nM,9650 nM,> 10 µM,> 10 µM,Active
COC1=CC(=O)N(C(=O)/C=C/[C@H](C)NC(=O)[C@H](CC(C)C)NC(=O)[C@H](CC(C)C)NC(=O)[C@H](C(C)C)N(C)C)[C@H]1C,89.3 nM,6.78 nM,Active,292 nM,–,–,–,–,–,> 10 µM,Active,302 nM,14200 nM,> 10 µM,> 10 µM,–

# — ChEMBL document CHEMBL3351948, “Synthesis of gallinamide A analogues as potent falcipain inhibitors and antimalarials” (J Med Chem, 2014)
